# Measured values from different studies.
# Protocols differ between the studies behind these lines.
# EGFR: Epidermal growth factor receptor (EGFR, Homo sapiens, UniProt P00533)
# EGFR del752-759: Epidermal growth factor receptor (EGFR, Homo sapiens, UniProt P00533, del752-759)
# EGFR del746-750: Epidermal growth factor receptor (EGFR, Homo sapiens, UniProt P00533, del746-750)
Compound,target,test,conditions,endpoint,value
COc1c(Cl)cccc1Nc1c(-c2ccncc2OC[C@@H]2COCCO2)[nH]c2c1C(=O)NCC2,EGFR,"enzyme activity, inhibitor, radiometric",1 µM,inhibition,> 80%
COc1ccc2oc(-c3ccc4nc(N)oc4c3)c/c(=N\c3ccccc3NC(=O)CCN)c2c1,"Epidermal growth factor receptor (EGFR, Homo sapiens, UniProt P00533, T790M)",cell-free assay,1 µM,remaining signal,99%
Cc1ccc(NC(=O)c2ccnc(C(F)(F)F)c2)cc1-c1cc(OCCO)nc(N2CCOCC2)c1,"Epidermal growth factor receptor (EGFR, Homo sapiens, UniProt P00533, G719S)",binding,1 µM,remaining binding,100%
C#Cc1cnc(Nc2ccnc(CO)c2)nc1Nc1ccccc1S(C)(=O)=NC#N (stereo not drawn),EGFR,"enzyme activity, inhibitor, radiometric",1 µM,remaining activity,80%
CN1CCN(C(=O)c2ccc(NC(=O)Nc3ccc(N(C)c4ccnc(Nc5ccc(CS(C)(=O)=O)cc5)n4)cc3)cc2)CC1,EGFR del752-759,binding,1 µM,remaining binding,100%
CS(=O)(=NC#N)c1ccccc1Nc1nc(Nc2ccnc(CO)c2)ncc1Cl (stereo not drawn),EGFR,"enzyme activity, inhibitor, radiometric",1 µM,remaining activity,99.4%
CO[C@@H]1[C@H](N(C)C(=O)c2ccccc2)C[C@H]2O[C@]1(C)n1c3ccccc3c3c4c(c5c6ccccc6n2c5c31)C(=O)NC4,"Epidermal growth factor receptor (EGFR, Homo sapiens, UniProt P00533, del747-752/P753S)","enzyme activity, inhibitor",1 µM,inhibition,10%
COc1ccc2[nH]c3c4[nH]c5ccc(OC)cc5c4c4c(c3c2c1)C(=O)NC4=O,EGFR del752-759,binding,1 µM,remaining binding,68%
C1=C/COCc2cc(ccc2OCCN2CCCC2)Nc2nccc(n2)-c2cccc(c2)COC/1,"Epidermal growth factor receptor (EGFR, Homo sapiens, UniProt P00533, A750P/del747-749)",binding,0.1 µM,remaining binding,67%
C[C@H]1CC[C@H](n2c3cnccc3c3cnc(Nc4ccc5c(n4)CCN(C(=O)CO)C5)nc32)CC1,EGFR del746-750,cell-free assay,1 µM,remaining signal,84%
CS(=O)(=O)c1ccccc1Nc1nc(Nc2ccnc(CO)c2)ncc1Cl,EGFR,"enzyme activity, inhibitor, radiometric",1 µM,remaining activity,94.8%
CC#CC(=O)N1CCC[C@H]1c1nc(-c2ccc(C(=O)Nc3ccccn3)cc2)c2c(N)nccn12,EGFR del746-750,"enzyme activity, inhibitor",1 µM,inhibition,0%
N#Cc1ccc(NC(=O)Nc2ccccc2)cc1,"Epidermal growth factor receptor (EGFR, Homo sapiens, UniProt P00533, L858R)","cell-free assay, competition with immobilised ligand",25 µM,remaining binding,75%
C=CC(=O)N1CCC([C@@H]2CCNc3c(C(N)=O)c(-c4ccc(Oc5ccccc5)cc4)nn32)CC1,EGFR del746-750,cell-free assay,1 µM,inhibition,21%
CS(=O)(=NC#N)c1ccccc1Nc1nc(Nc2ccc(CO)nc2)ncc1Cl (stereo not drawn),EGFR,"enzyme activity, inhibitor, radiometric",1 µM,remaining activity,98.3%
